rCAG binder: binds r(CAG) RNA repeats | r(CAG) RNA repeat, TO-PRO-1 dye displacement fluorescence | inhibition, % at 3 µM | 1.3% of 370,000 active;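 active = inhibition above the plate cutoff, the mean of all test compounds on that plate plus 3 SD, cut at about 35% in these data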;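 note: 0% = DMSO alone and 100% = 100 µM mitoxantrone as full dye displacement; higher means more dye released from RNA so lower well fluorescence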
NR2E3 ag-1: activates human photoreceptor nuclear receptor NR2E3; Q9Y5X4; GST-NR2E3/biotin-RetCOR TR-FRET, 1536-well; inhibition of corepressor binding, % at 4.78 µM; 0.12% of 320,000 active; AID 2300;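 active = percent inhibition above the cutoff of mean plus 3 SD of all tested compounds, set per screening campaign, cut at about 20% in these data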;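 note: 0% = DMSO wells and 100% = biotin wells as full block of FRET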
Target sequence (Q9Y5X4 whole entry, looked up): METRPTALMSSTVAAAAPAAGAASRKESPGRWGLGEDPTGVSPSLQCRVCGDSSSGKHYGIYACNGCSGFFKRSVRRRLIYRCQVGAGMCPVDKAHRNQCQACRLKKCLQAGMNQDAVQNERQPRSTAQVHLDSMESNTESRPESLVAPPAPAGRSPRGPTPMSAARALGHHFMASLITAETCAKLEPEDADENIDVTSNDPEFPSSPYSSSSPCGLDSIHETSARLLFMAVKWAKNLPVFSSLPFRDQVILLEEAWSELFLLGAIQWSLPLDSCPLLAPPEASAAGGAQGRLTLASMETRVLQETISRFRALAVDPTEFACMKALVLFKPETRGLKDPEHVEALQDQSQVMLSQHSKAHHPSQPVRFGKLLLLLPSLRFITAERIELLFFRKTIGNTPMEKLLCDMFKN
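Test system – NR2E3–RetCOR corepressor complex · Quantity – NR2E3 fusion 1.35 nM · Buffer or medium – Tris pH 7.5 · Incubation – Compound–protein incubation for 5 h at 4 °C · Technique – TR-FRET, Eu(K)-anti-GST donor, streptavidin-D2 acceptor, ex 340, em 617/671 nm · Evaluation – percent inhibition of 671/617 nm emission ratio versus biotin and DMSO controls · Plate – 1536-well format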
PG9 Ab binder: small molecules binding HIV-1 gp120 antibody PG9; TR-FRET gp120-PG9 antibody binding; inhibition, % at 6.7 µM; 0.43% of 360,000 active; AID 624416; in the data active = inhibition above about 8.5%
NR2E3 ag-2: human photoreceptor-specific nuclear receptor agonism | Q9Y5X4 | CHO-S Gal4-NCOR/VP16-NR2E3 two-hybrid, luciferase | inhibition of corepressor binding, % at 3.98 µM | 0.35% of 360,000 active | AID 602229;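 active = inhibition above the mean of all tested compounds plus 3 SD, cut at about 70% in these data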;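 note: 0% = DMSO with NR2E3 transfected cells and 100% = cells lacking NR2E3 construct; higher means lower luciferase signal from less NR2E3 corepressor binding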
Rev-erbA mod: modulates human Rev-erb alpha binding to DNA; 0.79% of 370,000 active; P20393; Rev-erbα–FITC-DNA binding, fluorescence polarization, 90 min; AID 1259318; activity, % at 10 µM;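 active = activity above about 14%, limit read from the data; passing the limit was not always enough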;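 note: 0% = DMSO wells with 35 nM protein and 100% = DMSO wells with 750 nM protein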
PG9 binder conf: PG9 antibody binding, confirmed | shares compounds with PG9 Ab binder | TR-FRET PG9 antibody binding, biochemical | inhibition, % at 6.7 µM | 90% of 1,500 active | AID 651571; in the data active = inhibition above about 9%
PGV04 Ab binding: PGV04 control antibody binding, counter-screen. shares compounds with PG9 Ab binder. TR-FRET PGV04 antibody-gp120 binding, biochemical. inhibition, % at 6.7 µM. 95% of 1,500 active; in the data active = inhibition above about 9.5%
NR1D1 mod conf: confirmation of modulators of human Rev-erb alpha DNA binding. Rev-erb alpha FITC-DNA binding, fluorescence polarization, 90 min. activation, % at 25 µM. shares compounds with Rev-erbA mod. 61% of 3,000 active;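 active = activation at or above a set limit, or at least 3 SD above the negative control mean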;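 note: 0% = 35 nM protein with DMSO and 100% = 750 nM protein high control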
RORg counter: RORgamma DNA-binding activity, dose-response counter-screen | shares compounds with Rev-erbA mod | purified RORgamma protein-FITC-DNA binding, fluorescence polarization | IC50, µM | 8% of 910 active | AID 1259320;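 active = Compounds whose fitted half-maximal concentration for disrupting protein-DNA binding is below 10 micromolar; the record names Rev-erb in its text, so the target is in doubt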
Active calls of the source: *; i = inactive; x = no result given. In the library only some 2.6% were active in any assay of this set; here they are far more common.

SMILES	rCAG binder	NR2E3 ag-1	PG9 Ab binder	NR2E3 ag-2	Rev-erbA mod	PG9 binder conf	PGV04 Ab binding	NR1D1 mod conf	RORg counter
Cc1ccc2nc(CN(C)C(=O)[C@H](CCc3ccccc3)NC(=O)[C@H]3O[C@@H](n4cnc5c(N)ncnc54)[C@H](O)[C@@H]3O)[nH]c2c1	2	x	0	x	0	x	x	x	x
O=S(=O)([N-]c1nc2ccccc2nc1-n1cc[n+](Cc2ccccc2)c1)c1ccc(Cl)cc1	0	-1	42*	-10	42*	41*	58*	11	x
COc1cc(-c2ccc3c(=O)c4ccccc4sc3c2)cc(OC)c1OC	5	x	17*	-5	76*	20*	31*	49*	>40
CCOC(=O)C(=O)N(C)c1c(CC)nc2c(OCc3ccccc3C)cccn12	0	x	0	-3	0	x	x	x	x
COc1ccc(C(=O)Nc2nc3ccc4nc(C)sc4c3s2)cc1	6	-34	13*	-12	34*	9.8*	12*	42*	>40
CCc1nc(SCC(=O)NCc2ccco2)c2c3c(sc2n1)CCCC3	-3	3	57*	-14	46*	42*	64*	55*	>40
C[C@@H]1CN([C@H](C)CO)C(=O)c2cc(NC(=O)Nc3ccc(F)cc3)ccc2O[C@@H](C)CCCCO[C@@H]1CN(C)C(=O)CCCN(C)C	7	x	1	x	-3	x	x	x	x
Cc1cc(C)c2nc(SCC(=O)Nc3cc(C)on3)c(C#N)cc2c1	7	0	28*	3	103*	52*	75*	68*	i
O=C1NC[C@H](CCCCN2CCN(CCc3ccccc3)C(=O)C2=O)N(Cc2ccccc2)C1=O	2	x	1	-6	3	x	x	x	x
Cc1ccc(OCC(=O)NNC(=O)c2ccc(F)c(S(=O)(=O)N3CCOCC3)c2)cc1C	8	x	0	-9	5	x	x	x	x
Cc1cc2c(s1)c1cnn(CC(=O)NCCc3ccccc3)c(=O)c1n2C	-4	-125	37*	x	307*	49*	50*	352*	x
O=C(Nc1sc2c(c1C(=O)O)CCC2)c1ccccc1Cl	12	2	0	-33	3	x	x	x	x
O=c1c(CO)cc(CO)cc(CO)c1O	4	-1	-3	10	-1	x	x	x	x
COc1ccc(/C=N/NC(=O)c2nn(-c3ccc(C)c(C)c3)c(=O)c3ccccc23)cc1	2	3	-4	-16	-8	x	x	x	x
O=C(/C=C/c1c[nH]c2ccccc12)c1ccccc1	10	1	-1	-70	-4	x	x	x	x
CCn1c(=O)cc(OCC(=O)N2CCc3ccccc32)c2ccccc21	1	x	40*	-19	45*	50*	71*	12*	x
Cc1ccc(-c2csc(Nc3ccc(S(N)(=O)=O)cc3)n2)o1	20	1	-3	-2	-2	x	x	x	x
COC(=O)c1c(-c2ccc(F)cc2)csc1NC(=O)c1ccco1	8	6	12*	-213	27*	18*	25*	16	x
COc1ccc(NC(=O)NNC(=O)COc2ccc3cc(Br)ccc3c2)cc1OC	7	-274	18*	-11	77*	29*	39*	65*	>40
CSc1nc(N(C)CCO)c2sc3nc(-c4ccco4)c4c(c3c2n1)CCC4	x	1	x	-23	x	x	x	x	x
CC1CC(C)CN(CCCNS(=O)(=O)c2cc3c(cc2Br)CCN3C(=O)C2CC2)C1 (stereo not given)	3	x	x	x	-2	x	x	x	x
COc1cc2cc(C#N)c(SCC(=O)Nc3cc(C)on3)nc2cc1OC	4	5	46*	13	113*	49*	69*	75*	>40
COC1C(CO)OC(n2c3c(Cl)cccc3c3c4c(c5c6cccc(Cl)c6[nH]c5c32)C(=O)NC4=O)C(O)C1O (stereo not given)	7	x	72*	20	111*	56*	68*	173*	>40
Cn1c2ccccc2n2c(=O)cc(-c3ccccc3)c(C#N)c12	2	2	9.7*	-24	44*	16*	20*	21*	x
CC(=O)c1ccc(NC(=O)C(C)n2c3ccccc3c3nc(=O)cc(C)n32)cc1 (stereo not given)	-1	1	9.5*	-25	21*	14*	15*	9	x
SMILES	rCAG binder	NR2E3 ag-1	PG9 Ab binder	NR2E3 ag-2	Rev-erbA mod	PG9 binder conf	PGV04 Ab binding	NR1D1 mod conf	RORg counter
O=C(Nc1ccc2oc(-c3cccc(F)c3)nc2c1)c1ccccc1F	1	4	16*	-73	82*	40*	59*	42*	>40
Cc1ccc(CSc2nc3ccncc3n2CC(=O)Nc2cc(C)cc(C)c2)cc1	5	5	25*	-35	81*	32*	50*	34*	0.26*
COc1ccc(OCCSc2nc3ccccc3c(=O)[nH]2)cc1	1	0	58*	-2	29*	53*	66*	21*	x
CCCn1c(SCC#N)nc2c(c1=O)C1(CCCC1)Cc1ccccc1-2	-1	-2	1	-47	4	x	x	x	x
O=C1COc2ccc(C(=O)COC(=O)CCSc3ccc(Cl)cc3)cc2N1	4	3	13*	-16	17	30*	44*	x	x
COc1cccc(NC(=O)N(C)C[C@H]2OCc3cn(nn3)CCCC(=O)N([C@H](C)CO)C[C@@H]2C)c1	3	x	1	x	-3	x	x	x	x
COc1ccc(-n2c(SCC(=O)Nc3cc(C)on3)nc3c([nH]c4ccccc43)c2=O)cc1	4	5	57*	-2	83*	43*	50*	67*	>40
COCCNC(=O)c1c[nH]c2ccc(S(=O)(=O)Nc3ccccc3F)cc2c1=O	7	4	9.6*	-11	-1	22*	23*	x	x
NS(=O)(=O)c1ccc(CNC(=O)c2cc(=O)c3cc(Cl)ccc3o2)cc1	3	1	-3	-8	2	x	x	x	x
Cn1c(SCC(=O)Nc2ccccc2)nc2c([nH]c3ccccc32)c1=O	4	5	8.8*	-17	21*	7	14*	16*	x

Source: PubChem (several laboratories)
